From PubChem BioAssay AID1230 (PCMD, 2008) come the findings set out here.

Hit rate of the full screen: of about 210,000 compounds, about 220 (0.1%) were called active.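 The calls were made as follows: active = signal enhancement of 30% or more; inactive = the rest.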 The full list was thinned out, with actives kept by preference.

The target of this experiment is E3 ubiquitin-protein ligase Mdm2 (Homo sapiens) (UniProt Q00987). In words: MDM2-luciferase reporter signal enhancers, primary screen, MDM2 E3 ligase inhibitor project, cell-based, luminescence, 1536-well (AID 1230). The settings on record: cell-based MDM2 ubiquitination luciferase reporter, 2 h; at 5 µM; stronger effect = higher value; 0 = plate control, 100 = twice control, blank-subtracted. The essentials: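 Timing – 2 h compound exposure at 37 °C · Assay system – mammalian cells stably expressing self-ubiquitinating, self-degrading MDM2 E3–luciferase fusion · Amount – 2000 cells seeded into each well · Measure – % luminescence enhancement versus blank-corrected plate control mean · Measured by – SteadyLite luminescence, 15 min reagent step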
E3 ubiquitin-protein ligase Mdm2 (Homo sapiens), sequence (Q00987 whole entry, looked up, the tested form may be a part): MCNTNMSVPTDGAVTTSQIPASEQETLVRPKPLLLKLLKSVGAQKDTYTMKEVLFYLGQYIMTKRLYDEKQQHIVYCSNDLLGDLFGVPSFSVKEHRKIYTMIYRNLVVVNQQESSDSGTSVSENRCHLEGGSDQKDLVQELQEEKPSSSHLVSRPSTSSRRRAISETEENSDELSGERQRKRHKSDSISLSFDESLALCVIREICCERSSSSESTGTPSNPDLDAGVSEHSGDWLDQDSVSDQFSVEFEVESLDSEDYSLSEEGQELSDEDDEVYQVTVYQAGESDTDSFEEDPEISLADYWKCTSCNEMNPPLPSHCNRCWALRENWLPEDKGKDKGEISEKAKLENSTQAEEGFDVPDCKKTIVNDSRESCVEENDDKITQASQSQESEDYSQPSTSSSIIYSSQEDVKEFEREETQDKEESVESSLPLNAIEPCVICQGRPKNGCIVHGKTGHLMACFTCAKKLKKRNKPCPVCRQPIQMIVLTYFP
On the technique in general: Reporter assays use an easily measured gene product as a stand-in for the process of interest.
Consider `COC(=O)/C=C(\Oc1ccccc1)C1(O)CCCCC1`, for which the signal enhancement was -12% (inactive).
On to `CCCc1nc2c(c(=O)c3ccccc3n2C)c(=O)n1-c1cc(C)cc(C)c1`, for which the signal enhancement is -9.46% (inactive).
Then `O=c1[nH]n(-c2cccc(Cl)c2)c2ncccc12`, with -4.4% (inactive); and `CCOc1c(Nc2cccc(Cl)c2)c(=O)c1=O`, with -2.35% (inactive).
In the case of `COC(=O)N(NC(=O)C(O)(C(C)C)C(C)C)c1ccccc1`, the signal enhancement was -12.4% (inactive).
Then `CS(=O)(=O)c1ccc(Cl)c(NC(=O)Nc2ccccc2)c1`, with -9.46% (inactive); and `Brc1ccc2c(c1)[C@H]1OCC[C@H]1[C@@H](c1cccs1)N2`, with -17.3% (inactive).
As to `Cc1nnc(C)c2c(C)n(N)c(C)c12`, the signal enhancement was -11.1% (inactive).
To `Cc1cccc(C)c1Nc1c(-c2ccccc2O)nc2ncccn12` belongs -18.4% (inactive); to `C/C(=N/Nc1nc(-c2ccccc2)c(CC(=O)O)s1)c1ccccc1`, -20.1% (inactive); to `COc1ccc(NC(=O)/C(Cl)=C(/Cl)S(=O)Cc2ccc(C)cc2)cn1` (stereo unspecified), 72.4% (active).
To `Cc1cc(NC(=O)OC(C)C)ccc1-c1ccc(NC(=O)OC(C)C)cc1C` belongs 0.08% (inactive).
Then `O=C(O)C#Cc1cccc2ccccc12`, with -21.3% (inactive); and `COc1ccccc1C1CCN(c2ccc([N+](=O)[O-])cn2)CC1`, with -10.5% (inactive).
For `NC(=O)CC(NC(=O)Cc1cccc2ccccc12)c1ccc(NCc2cc(F)ccc2F)c([N+](=O)[O-])c1` (stereo unspecified), the signal enhancement was 5.13% (inactive).
As to `CC(C)(C)CN1C(=O)C(=O)NC[C@H]1Cc1cccc2ccccc12`, the signal enhancement is -5.59% (inactive).
`N/C(=N\OC(=O)Nc1ccccc1)c1ccno1`: the signal enhancement is -4.12% (inactive).
`Nc1nc(NCC2CCCO2)nc(Nc2ccccc2F)c1[N+](=O)[O-]` (stereo unspecified): the signal enhancement is 1.79% (inactive).
Then `Cn1cccc1/C=N/NC(=O)CNc1cccc2ccccc12`, with -9.96% (inactive).
Take `Cn1c(=NC(=O)c2ccc3c(c2)OCCO3)sc2cc(S(C)(=O)=O)ccc21`: the signal enhancement is 37% (active).
On to `c1csc(-c2nnc(COc3ncnc4sccc34)o2)c1`, for which the signal enhancement was -10.9% (inactive).
To `O=C(NCC1CCCO1)c1cc(-c2ccccc2)nc2ccccc12` (stereo unspecified) belongs -4.98% (inactive); to `Oc1c(Br)cc(/C=N/NC(=S)NCC2CCCO2)cc1Br` (stereo unspecified), -4.26% (inactive); to `COC(=O)c1scc(S(=O)(=O)C(C)(C)C)c1-n1cccc1`, -17% (inactive).
Then `CNC(=S)NNC(=O)c1oc2nc(-c3ccccc3)cc(-c3ccco3)c2c1N`, with -16.3% (inactive).
Then `Cc1cccc(N(C)C(=O)c2cc3c(=O)[nH]c4ccc(C)cc4c3s2)c1`, with 2.91% (inactive); and `COc1ccc(CNC(=O)C(Cc2ccccc2)n2cccc2)cc1` (stereo unspecified), with -4.92% (inactive); and `CCCSc1ncccc1C(=O)O`, with -7.45% (inactive).
As to `OCC1(Cc2ccccc2C(F)(F)F)CCN(Cc2ccncc2)CC1`, the signal enhancement was -8.35% (inactive).
Then `Oc1c(CN2CCN(c3ccc(F)cc3)CC2)cc(Cl)c2cccnc12`, with 9.75% (inactive).
For `C=CCC1(C#N)C(=S)NC(C)=C(C(=O)OCC)C1c1ccccc1` (stereo unspecified), the signal enhancement is 9.19% (inactive).
To `CNC(=O)C(NC(=O)c1ccccc1)=C(C)C` belongs -12.3% (inactive); to `O=S(=O)(Nc1ccc(OC(F)(F)F)cc1)c1cccc2nonc12`, 7.33% (inactive).
For `N#CCC(=O)N/N=C/c1cn(Cc2ccc3ccccc3c2)c2ccccc12`, the signal enhancement is -6.67% (inactive).
As for `N#Cc1ccc(Oc2ccc(C(F)(F)F)cc2NC(=O)c2ccc(F)cc2)cc1`, the signal enhancement was -13.7% (inactive).
As to `COc1ccc(Cc2cc(-c3ccc(F)cc3)n[nH]c2=O)cc1`, the signal enhancement was -10.5% (inactive).
Regarding `CNC(=O)c1csc(Cc2c(Cl)sc3ccc(Cl)cc23)n1`, the signal enhancement was -3.68% (inactive).
Then `Cc1onc(NC(=O)c2ccc([N+](=O)[O-])o2)c1Br`, with -5.7% (inactive); and `O=C(NCCCN1CCN(c2ccccc2F)CC1)C1CCC(=O)N1C1CCCCC1` (stereo unspecified), with -15.4% (inactive).
Then `Cc1cc([N+](=O)[O-])nn1Cc1ccc(F)cc1`, with -10.9% (inactive); and `CCc1cc2c(=O)c(-c3ccc(F)cc3)c(C(F)(F)F)oc2cc1OCC(=O)O`, with -6.75% (inactive).
Then `C/C(=N\NC(=O)c1nc(C)cc(C)n1)c1ccccc1`, with -2.38% (inactive).
On to `O=c1oc(-c2ccccc2NS(=O)(=O)c2ccc(Cl)cc2)nc2ccccc12`, for which the signal enhancement is -16.5% (inactive).
To `CCOC(=O)Cn1nnnc1C` belongs 38.2% (active); to `COc1cc(C(CCN2CCN(c3ccccc3)CC2)c2c(OC)cc(OC)c3ccc(=O)oc23)cc(OC)c1OC` (stereo unspecified), 17.2% (inactive).
Take `N#CC1=C(N)Oc2c(ccc3cccnc23)C1c1ccncc1` (stereo unspecified): the signal enhancement was -12.4% (inactive).
With `COc1cc(OC)c2ccc(=O)oc2c1C(CCN1CCN(c2ccccc2)CC1)c1ccc2c(c1)OCO2` (stereo unspecified), the signal enhancement was 6.23% (inactive).
`Cc1cc(C)cc(NS(=O)(=O)c2ccc(F)cc2)c1`: the signal enhancement was -8.71% (inactive).
In the case of `O=C(C[n+]1cc(-c2ccc(Cl)c(Cl)c2)n2c1CCC2)c1cccs1`, the signal enhancement was -2.63% (inactive).
Then `COc1ccc(CS(=O)/C(Cl)=C(/Cl)C(=O)Nc2ccc(OC)nc2)cc1` (stereo unspecified), with 53.8% (active).
Regarding `CC1(C)CCSC(/C=C/c2ccccc2)=N1`, the signal enhancement was 3.53% (inactive).
Consider `O=C(CCCOc1ccccc1)Nc1cccc(C(=O)O)c1`, for which the signal enhancement is -14.6% (inactive).
To `Cc1cc(C)cc(OCC(=O)NNC(=O)CCN2C(=O)c3ccccc3C2=O)c1` belongs 31.1% (active); to `NS(=O)(=O)c1ccc(NC(=O)COC(=O)c2cc3ccccc3oc2=O)cc1`, -3.08% (inactive).
To `Cc1ccc(Oc2nc(-c3ccccn3)nc3ccccc23)cc1` belongs -1.85% (inactive); to `Cc1nc2c(ncn2-c2ccccc2)c(=O)n1NC(=O)CN1CCCC1`, -14.3% (inactive); to `CSc1nnnn1-c1c(C)cc(C)cc1C`, -3.25% (inactive).
As for `COc1ccc(COCC(O)CN2CCC(C(N)=O)CC2)cc1` (stereo unspecified), the signal enhancement is -1.62% (inactive).
Take `COc1ccc(C(=O)Nc2ccc(NC(=O)C(C)C)nc2)cc1`: the signal enhancement is -20.6% (inactive).
Then `Cc1cc(C)cc(OCC(=O)NNC(=O)c2cc3ccccc3oc2=O)c1`, with 1.34% (inactive); and `C/C(=N\NC(=O)c1cccnc1)c1ccc(-c2ccccc2)cc1`, with -9.97% (inactive).
